# According to ChEMBL document CHEMBL3994624, “Antimalarial Pyrido[1,2-a]benzimidazoles: Lead Optimization, Parasite Life Cycle Stage Profile, Mechanistic Evaluation, Killing Kinetics, and in Vivo Oral Efficacy in a Mouse Model” (J Med Chem, 2017):
# pIC50: −log10 of the molar value.
# How the values were obtained:
# Plasmodium falciparum [1] = assay: Anti-plasmodial activity against chloroquine-sensitive Plasmodium falciparum NF54 by [3H]-hypoxanthine incorporation assay; assay type: functional
# Procedure, shortened: (§1)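 P. falciparum asexual blood-stage growth inhibition by [3H]hypoxanthine incorporation; chloroquine and artesunate run as reference drugs in every experiment; IC50 given as mean of ≥2 independent experiments.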
# [2] = Metabolic stability in Balb/c mouse liver microsomes assessed as compound remaining at 1 uM in presence of NADPH after 30 mins by LC-MS/MS analysis; assay type: ADME, microsome; conditions: read-out: Stability
# Procedure, shortened: (§2)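 Mouse and human liver microsomes; % compound remaining after 30 min.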
# Plasmodium falciparum [3] = assay: Anti-plasmodial activity against multidrug resistant Plasmodium falciparum K1 by [3H]-hypoxanthine incorporation assay; assay type: functional; procedure, shortened: as §1
# [4] = Selectivity index, ratio of IC50 for CHO cells to IC50 for chloroquine-sensitive Plasmodium falciparum NF54; assay type: toxicity; conditions: hamster, read-out: Ratio IC50
# Procedure, shortened: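 Selectivity index = IC50 CHO / IC50 PfNF54.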
# CHO = assay: Cytotoxicity against CHO cells after by MTT assay; assay type: cell-based; conditions: Cricetulus griseus
# Plasmodium falciparum [5] = assay: Ratio of IC50 for chloroquine-sensitive Plasmodium falciparum NF54 after 24 hrs to IC50 for chloroquine-sensitive Plasmodium falciparum NF54 after 72 hrs; assay type: functional
# [6] = Kinetic solubility of the compound in FaSSIF at pH 6.5 after 2 hrs by shake flask method; assay type: physicochemical; conditions: read-out: Kinetic_solubility
# Plasmodium falciparum [7] = assay: Ratio of IC50 for chloroquine-sensitive Plasmodium falciparum NF54 early 2/3 stage gametocytes to IC50 for chloroquine-sensitive Plasmodium falciparum NF54 late 4/5 stage gametocytes; assay type: functional
# Procedure, shortened: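 Early (stage II/III) and late (stage IV/V) gametocytes tested in parallel luciferase reporter assays; stage preference = EG IC50/LG IC50.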
# Huh-7 = assay: Cytotoxicity against human HuH7 cells at 1 to 10 uM after 48 hrs by Alamarblue assay; assay type: cell-based; conditions: huh-7, 48 h
# Plasmodium falciparum [8] = assay: Anti-plasmodial activity against chloroquine-sensitive Plasmodium falciparum NF54 late 4/5 stage gametocytes assessed as reduction in ATP levels after 24 hrs by BacTiter-Glo reagent based bioluminescence assay; assay type: functional; conditions: NF54, 24 h
# [9] = Metabolic stability in human liver microsomes assessed as compound remaining at 1 uM in presence of NADPH after 30 mins by LC-MS/MS analysis; assay type: ADME, microsome; conditions: read-out: Stability; procedure, shortened: as §2
SMILES,pIC50 (Plasmodium falciparum [1]),pIC50 (Plasmodium falciparum [3]),selectivity ratio [4],pIC50 (CHO),other results
N#Cc1c(-c2ccc(C(F)(F)F)cc2)cc(NCCN2CCC(O)C2)n2c1nc1ccccc12 (stereo not given),7.40,7.52,153,5.21,"remaining at 0.5 h, 1 µM [2]: 51%; Ratio IC50 (Plasmodium falciparum [5]): 18; solubility kinetic at 2 h [6]: < 5 µM"
CN1CCC(Nc2cc(-c3ccc(C(F)(F)F)cc3)c(C#N)c3nc4cc(Cl)c(Cl)cc4n23)CC1,7.30,6.72,6.1,5.38,
CCNCCNc1cc(-c2ccc(C#N)cc2)c(C#N)c2nc3ccccc3n12,6.77,6.70,23,5.41,Ratio IC50 (Plasmodium falciparum [7]): 1.3; Activity (Huh-7): Non-Toxic; pIC50 (Plasmodium falciparum [8]): 5.58
CCNCCNc1cc(-c2ccc(Cl)cc2)c(C#N)c2nc3ccccc3n12,6.18,6.37,15,5.02,Ratio IC50 (Plasmodium falciparum [7]): 1.5; Activity (Huh-7): Non-Toxic; pIC50 (Plasmodium falciparum [8]): 6.16
CCNCCNc1cc(-c2ccc(F)cc2)c(C#N)c2nc3ccccc3n12,6.48,6.27,35,4.94,Ratio IC50 (Plasmodium falciparum [7]): 2.1; Activity (Huh-7): Non-Toxic; pIC50 (Plasmodium falciparum [8]): 5.75
CN1CCN(c2cc(-c3ccc(C(F)(F)F)cc3)c(C#N)c3nc4ccccc4n23)CC1,5.14,6.34,,,
CCNCCNc1cc(-c2ccccc2)c(C#N)c2nc3ccccc3n12,6.15,5.97,26,4.74,Activity (Huh-7): Non-Toxic; pIC50 (Plasmodium falciparum [8]): 5.84
CCNCCNc1cc(C2CCCCC2)c(C#N)c2nc3ccccc3n12,6.33,6.17,7,5.50,"Ratio IC50 (Plasmodium falciparum [7]): 3.3; remaining at 0.5 h, 1 µM [2]: 42%; Activity (Huh-7): Non-Toxic; pIC50 (Plasmodium falciparum [8]): 6.34; solubility kinetic at 2 h [6]: 10 µM"
CCNCCNc1cc(-c2ccc(C(F)(F)F)cc2)c(C#N)c2nc3cnccc3n12,6.57,6.08,6,5.50,
N#Cc1c(-c2ccc(C(F)(F)F)cc2)cc(N2CCC(N)CC2)n2c1nc1ccccc12,6.02,6.15,17,4.80,"remaining at 0.5 h, 1 µM [2]: 92%; remaining at 0.5 h, 1 µM [9]: 91%; solubility kinetic at 2 h [6]: < 5 µM"
CCNCCNc1cc(-c2ccc(S(C)(=O)=O)cc2)c(C#N)c2nc3ccccc3n12,6.51,6.48,658,3.69,"remaining at 0.5 h, 1 µM [2]: 86%; solubility kinetic at 2 h [6]: 40 µM"
N#Cc1c(-c2ccc(C(F)(F)F)cc2)cc(N2CCC(N)CC2)n2c1nc1cc(Cl)cc(Cl)c12,6.74,6.68,7.3,5.53,

# Now from value to compound, other results behind:
pIC50 (Plasmodium falciparum [1]),SMILES,pIC50 (Plasmodium falciparum [3]),selectivity ratio [4],pIC50 (CHO),other results
< 4.62,N#Cc1c(-c2ccc(C(F)(F)F)cc2)cc(N2CCC(O)CC2)n2c1nc1ccccc12,,,,
< 5.00,N#Cc1c(-c2ccc(C(F)(F)F)cc2)cc(NC2CCC(O)CC2)n2c1nc1ccccc12 (stereo not given),,,,
5.07,N#Cc1c(-c2ccc(C(F)(F)F)cc2)cc(N2CCC(O)C2)n2c1nc1ccccc12 (stereo not given),,,,
5.94,CNC1CCN(c2cc(-c3ccc(C(F)(F)F)cc3)c(C#N)c3nc4ccccc4n23)C1 (stereo not given),,,,
6.59,N#Cc1c(-c2ccc(C(F)(F)F)cc2)cc(NC2CCNCC2)n2c1nc1cc(Cl)cc(Cl)c12,,22.3,5.23,
5.81,CCNCCNc1cc(-c2ccc(C(=O)OC)cc2)c(C#N)c2nc3ccccc3n12,,,,Ratio IC50 (Plasmodium falciparum [7]): 1.4; Activity (Huh-7): Non-Toxic; pIC50 (Plasmodium falciparum [8]): 5.77
5.11,N#Cc1c(-c2ccc(C(F)(F)F)cc2)cc(NC2CCS(=O)(=O)CC2)n2c1nc1ccccc12,,,,
5.86,CNC1CCCN(c2cc(-c3ccc(C(F)(F)F)cc3)c(C#N)c3nc4ccccc4n23)C1 (stereo not given),,,,
< 5.00,CS(=O)(=O)N1CCN(CCNc2cc(-c3ccc(C(F)(F)F)cc3)c(C#N)c3nc4ccccc4n23)CC1,,,,
5.26,CCNCCNc1c(F)c(-c2ccc(C(F)(F)F)cc2)c(C#N)c2nc3ccccc3n12,,,,"remaining at 0.5 h, 1 µM [2]: 35%; remaining at 0.5 h, 1 µM [9]: 39%; solubility kinetic at 2 h [6]: 160 µM"
6.42,CCNCCNc1cc(-c2ccc(C(F)(F)F)cc2)c(C#N)c2nc3cc(Br)ccc3n12,,5,5.74,
5.04,CS(=O)(=O)NCCNc1cc(-c2ccc(C(F)(F)F)cc2)c(C#N)c2nc3ccccc3n12,,,,
5.22,N#Cc1c(-c2ccc(C(F)(F)F)cc2)cc(NCCN2CCCC2=O)n2c1nc1ccccc12,,,,
5.53,CCNCCNc1cc(C(F)(F)F)c(C#N)c2nc3ccccc3n12,,,,
5.30,CS(=O)(=O)N1CCC(Nc2cc(-c3ccc(C(F)(F)F)cc3)c(C#N)c3nc4ccccc4n23)CC1,,,,
